In ChEMBL document CHEMBL5033992, “Discovery and Synthesis of a Pyrimidine-Based Aurora Kinase Inhibitor to Reduce Levels of MYC Oncoproteins” (J Med Chem, 2021):
The source made the active and inactive calls. The calls are words filed in the database; no cut-off is given here.

Key:
NCI-H446 [1] = experiment: Anti-tumor activity against human NCI-H446 cells xenografted in athymic nu/nu nude mouse assessed as reduction in tumor volume at 50 to 100 mg/kg, po administered at 5 on-2-off for 2 to 4 weeks; format: functional, organism-based; details: dose 50-100 mg/kg, time 2-4 weeks
Summary of the method: (§1)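 Male athymic nu/nu mice, 6 weeks old, inoculated subcutaneously with 1 × 10⁶ NCI-H446 cells in saline with 50% Matrigel. Dosing IV or oral, vehicle 5% dimethylacetamide/95% PEG400, on a 5-on-2-off schedule for 2–4 weeks once tumors reached ≥200 mm³. Caliper volume = length × width²/2; tumors and body weight measured at least twice weekly. ANOVA with Student–Newman–Keuls, P < 0.05.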

[2] = Inhibition of Histone H3 phosphorylation in human NCI-H446 cells xenografted in assessed as reduction in phosphorylation at Ser 10 residue at 100 mg/kg, po measured upto 8 hrs by western blot analysis relative to control
[3] = Volume of distribution at steady state in ICR mouse at 2 mg/kg, iv measured up to 24 hrs by LC-MS/MS analysis; format: ADME, organism-based; details: in vivo, read-out: Vdss
NCI-H446 [4] = experiment: Induction of apoptosis in human NCI-H446 cells xenografted in athymic nu/nu nude mouse assessed as increase in cleaved PARP1 protein expression level at 100 mg/kg, po measured up to 24 hrs by Western blot analysis; details: time hrs <=24
NCI-H446 [5] = experiment: Induction of apoptosis in human NCI-H446 cells xenografted in athymic nu/nu nude mouse assessed as increase in cleaved CASP3 protein expression level at 100 mg/kg, po measured up to 24 hrs by IHC analysis; details: time hrs <=24
[6] = Cmax in ICR mouse at 10 mg/kg, po measured up to 24 hrs by LC-MS/MS analysis; format: ADME, organism-based; parameters: route oral, dose 10 mg/kg, time <=24; details: in vivo
[7] = AUC (0 to inf) in ICR mouse at 2 mg/kg, iv measured up to 24 hrs by LC-MS/MS analysis; format: ADME, organism-based; parameters: route intravenous, dose 2 mg/kg, time <=24; details: ICR, in vivo
[8] = AUC (0 to inf) in ICR mouse at 10 mg/kg, po measured up to 24 hrs by LC-MS/MS analysis; format: ADME, organism-based; parameters: route oral, dose 10 mg/kg, time <=24; details: in vivo
NCI-H446 [9] = experiment: Effect on cMYC protein expression level in human NCI-H446 cells xenografted in athymic nu/nu nude mouse at 100 mg/kg, po measured upto 24 hrs by western blot analysis relative to control; details: time hrs <=24
[10] = Tmax in ICR mouse at 10 mg/kg, po measured up to 24 hrs by LC-MS/MS analysis; format: ADME, organism-based; details: in vivo
[11] = Clearance in ICR mouse at 2 mg/kg, iv measured up to 24 hrs by LC-MS/MS analysis; format: ADME, organism-based; details: in vivo
NCI-H446 [12] = experiment: Anti-tumor activity against human NCI-H446 cells xenografted in athymic nu/nu nude mouse assessed as reduction in tumor volume at 50 mg/kg, po administered at 5 on-2-off for 3 weeks and further dosed 100 mg/kg, po for 4 th week relative to control; format: functional, organism-based; details: time 4.0 weeks; summary of the method: as §1
[13] = Half life in ICR mouse at 10 mg/kg, po measured up to 24 hrs by LC-MS/MS analysis; format: ADME, organism-based; details: in vivo
[14] = Toxicity in athymic nu/nu nude mouse xenografted with NCI-H446 cells assessed as reduction in body weight at 50 to 100 mg/kg, po administered at 5 on-2-off for 2 to 4 weeks relative to control; format: organism-based; parameters: scale not given: the % may be the effect or the level left; details: in vivo, dose lower 50 mg/kg, time lower 2 weeks, dose upper 100 mg/kg, time upper 4 weeks; summary of the method: as §1
[15] = Half life in ICR mouse at 2 mg/kg, iv measured up to 24 hrs by LC-MS/MS analysis; format: ADME, organism-based; details: in vivo
[16] = Toxicity in athymic nu/nu nude mouse xenografted with NCI-H446 cells assessed as reduction in body weight 50 mg/kg, po administered at 5 on-2-off for 3 weeks and further dosed 100 mg/kg, po for 4 th week relative to control; format: organism-based; parameters: scale not given: the % may be the effect or the level left; details: in vivo, 672 h, at 50 to 100 mg/kg, dose 50-100 mg/kg, time 4 weeks; summary of the method: as §1
[17] = biological target: Aurora kinase B (Homo sapiens) (UniProt Q96GD4); experiment: Inhibition of Aurora B phosphorylation in human NCI-H82 cells assessed as reduction in phosphorylation at Thr 232 residue at 50 to 1000 nM after 24 hrs by Western blot analysis; format: cell-based; details: dose 50-1000 nM
Aurora kinase B (Homo sapiens), sequence (Q96GD4 whole entry): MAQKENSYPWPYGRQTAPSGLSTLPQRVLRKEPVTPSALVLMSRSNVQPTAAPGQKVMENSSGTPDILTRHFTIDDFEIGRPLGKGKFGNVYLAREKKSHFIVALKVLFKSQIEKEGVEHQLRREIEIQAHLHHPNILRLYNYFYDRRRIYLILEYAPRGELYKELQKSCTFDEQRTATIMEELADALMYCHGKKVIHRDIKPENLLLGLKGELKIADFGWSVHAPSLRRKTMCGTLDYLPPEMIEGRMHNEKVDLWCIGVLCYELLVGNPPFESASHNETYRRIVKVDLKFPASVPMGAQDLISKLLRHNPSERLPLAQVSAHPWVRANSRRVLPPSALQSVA
Summary of the method: (§2)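 Cells treated with compound at various concentrations for 24 h, then washed in PBS, lysed in Laemmli buffer and boiled 10 min. Lysates run on SDS-PAGE, transferred to PVDF and probed with antibodies, then AP- or HRP-conjugated secondaries with chemiluminescent detection. Loading control β-actin. NCI-H82 grown in RPMI1640 and SK-N-BE(2) in MEM, each with 10% FBS. Relative levels quantified from triplicate experiments.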

NCI-H82 [18] = experiment: Down regulation of cMYC protein expression level in human NCI-H82 cells at 1 uM incubated for 2 to 4 hrs in presence of MG132 by Western blot analysis; format: functional, cell-based; details: time 2-4 hrs
[19] = Toxicity in athymic nu/nu nude mouse xenografted with NCI-H446 cells assessed as reduction in body weight at 50 mg/kg, iv administered at 5 on-2-off for 2 to 4 weeks relative to control; format: organism-based; parameters: scale not given: the % may be the effect or the level left; details: in vivo, time 2-4 weeks; summary of the method: as §1
[20] = biological target: T1, Aurora kinase A (Homo sapiens) (UniProt O14965); details: SKNBE2, dose 50-1000 nM, time 24.0 hrs
T1 sequence (whole entry): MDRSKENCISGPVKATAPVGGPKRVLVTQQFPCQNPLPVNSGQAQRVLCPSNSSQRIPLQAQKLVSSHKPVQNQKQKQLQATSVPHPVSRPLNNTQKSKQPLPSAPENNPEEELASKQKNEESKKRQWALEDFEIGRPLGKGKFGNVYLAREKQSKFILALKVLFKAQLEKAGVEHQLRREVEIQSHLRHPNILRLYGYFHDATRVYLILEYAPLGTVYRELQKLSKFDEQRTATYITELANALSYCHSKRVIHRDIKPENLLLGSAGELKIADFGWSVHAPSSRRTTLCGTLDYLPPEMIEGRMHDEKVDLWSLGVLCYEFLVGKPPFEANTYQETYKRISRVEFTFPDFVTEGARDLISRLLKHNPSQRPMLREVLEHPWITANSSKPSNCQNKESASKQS

SK-N-BE(2) [21] = experiment: Down regulation of Cyclin B1 expression in human SKNBE2 cells at 50 to 1000 nM after 24 hrs by Western blot analysis; format: functional, cell-based; details: dose 50-1000 nM; summary of the method: as §2
[22] = biological target: Aurora kinase B (Homo sapiens) (UniProt Q96GD4); experiment: Inhibition of Aurora B phosphorylation in human SKNBE2 cells assessed as reduction in phosphorylation at Thr 232 residue at 50 to 1000 nM after 24 hrs by Western blot analysis; format: cell-based; details: dose 50-1000 nM; summary of the method: as §2
[23] = Oral bioavailability in ICR mouse at 10 mg/kg measured up to 24 hrs by LC-MS/MS analysis; format: ADME, organism-based; details: in vivo
NCI-H526 = experiment: Growth inhibition of human NCI-H526 cells assessed as reduction in cell viability after 72 hrs by PrestoBlue Cell Viability assay; format: functional, cell-based; details: NCI-H526, 72 h
Summary of the method: (§3)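 Cells seeded at 5000–10,000 per well; after 24 h, treated with an eight-point titration from 0 to 10 μM in triplicate. After 72 h exposure, viability read by PrestoBlue fluorescence, and IC50 computed from the titration. SCLC lines grown in RPMI1640 and SK-N-BE(2) in MEM, each with 10% FBS.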

SK-N-BE(2) [24] = experiment: Growth inhibition of human SKNBE2 cells assessed as reduction in cell viability after 24 hrs by PrestoBlue Cell Viability assay; details: SKNBE2, 24 h
NCI-H209 = experiment: Growth inhibition of human NCI-H209 cells assessed as reduction in cell viability after 72 hrs by PrestoBlue Cell Viability assay; format: functional, cell-based; details: NCI-H209, 72 h; summary of the method: as §3
[25] = biological target: T1, Aurora kinase A (Homo sapiens); details: NCI-H82, dose 50-1000 nM, time 24.0 hrs
SKNBE2 = experiment: Inhibition of Histone H3 phosphorylation in human SKNBE2cells assessed as reduction in phosphorylation at Ser 10 residue at 50 to 1000 nM after 24 hrs by Western blot analysis; details: dose 50-1000 nM; summary of the method: as §2
NCI-H82 [26] = experiment: Inhibition of Histone H3 phosphorylation in human NCI-H82 cells assessed as reduction in phosphorylation at Ser 10 residue at 50 to 1000 nM after 24 hrs by Western blot analysis; format: cell-based; details: dose 50-1000 nM; summary of the method: as §2
[27] = Growth inhibition of human NCI-H841 cells assessed as reduction in cell viability after 72 hrs by PrestoBlue Cell Viability assay; format: functional, cell-based; details: NCI-H841, 72 h; summary of the method: as §3
NCI-H82 [28] = experiment: Down regulation of Cyclin B1 expression in human NCI-H82 cells at 50 to 1000 nM after 24 hrs by Western blot analysis; format: functional, cell-based; details: dose 50-1000 nM; summary of the method: as §2
NCI-H82 [29] = experiment: Induction of cell cycle arrest in human NCI-H82 cells at 1 uM after 24 hrs by Propidium iodide staining based flow cytometric analysis; format: functional

CCC(=O)n1nc(C)cc1Nc1cc(N2CCN(CC)CC2)nc(N[C@H]2CCN(C(=O)c3ccc(Cl)cc3F)C2)n1
Activity (NCI-H446 [1]): Dose-Dependent Effect | inhibition in vivo at 100 mg/kg [2]: > 90% | Vd [3]: 3.4 L/kg | Activity (NCI-H446 [4]): Active | Activity (NCI-H446 [5]): Active | Cmax [6]: 2080 ng/mL | AUC(0-inf) [7]: 1410 ng·h/mL | AUC(0-inf) [8]: 4400 ng·h/mL | Activity (NCI-H446 [9]): Active | Tmax [10]: 0.3 h | clearance [11]: 21.3 mL/min/kg | Activity (NCI-H446 [12]): Active | half-life [13]: 2.7 h | Activity [14]: < 5% | half-life [15]: 4.8 h | Activity [16]: < 5%

CCN1CCN(c2cc(Nc3cc(C)[nH]n3)nc(N[C@H]3CCN(C(=O)c4ccc(Cl)cc4F)C3)n2)CC1
Vd [3]: 11.3 L/kg | inhibition [17]: Dose-Dependent Effect | Activity (NCI-H82 [18]): inactive | Cmax [6]: 395 ng/mL | AUC(0-inf) [7]: 703 ng·h/mL | Activity [19]: < 5% | inhibition [20]: Dose-Dependent Effect | AUC(0-inf) [8]: 533 ng·h/mL | Tmax [10]: 1 h | clearance [11]: 53.7 mL/min/kg | Activity (SK-N-BE(2) [21]): Active | half-life [13]: 1.6 h | inhibition [22]: Dose-Dependent Effect | bioavailability [23]: 16.8% | IC50 (NCI-H526): < 100 nM | half-life [15]: 4 h | IC50 (SK-N-BE(2) [24]): 1 nM | IC50 (NCI-H209): 20.7 nM | inhibition [25]: Dose-Dependent Effect | inhibition (SKNBE2): Active | inhibition (NCI-H82 [26]): Active | IC50 [27]: 2090 nM | Activity (NCI-H82 [28]): Active | Activity (NCI-H82 [29]): Active
